Tested on: Fibroblast
Experiment: Multiplex assay against human fibroblast
Assay type: toxicity, cell-based
Summary of the method: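 Cells stained live at seeding with Hoechst33342, BioTracker Green Microtubule Cytoskeleton Dye, MitoTracker Red and Annexin V Alexa Fluor 680 were imaged on a CQ1 microscope at 37°C and 5% CO2 after compound addition. Their classification by CellPathfinder machine-learning gating ran from Hoechst high-intensity objects versus normal cells, to healthy, pyknosed or fragmented nuclei among normal cells, to mitotic or apoptotic among pyknosed cells. Tubulin, mitochondrial-mass and membrane-permeability phenotypes are per cents of healthy-nucleus cells.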

[1] = 12 h, 1 µM, compound concentration 1 uM, replicate 1
[2] = 12 h, 1 µM, compound concentration 1 uM, replicate 2
[3] = 12 h, 10 µM, compound concentration 10 uM, replicate 1
[4] = 12 h, 10 µM, compound concentration 10 uM, replicate 2
[5] = 24 h, 1 µM, compound concentration 1 uM, replicate 1
[6] = 24 h, 1 µM, compound concentration 1 uM, replicate 2
[7] = 24 h, 10 µM, compound concentration 10 uM, replicate 1
[8] = 24 h, 10 µM, compound concentration 10 uM, replicate 2
[9] = 48 h, 1 µM, compound concentration 1 uM, replicate 1
[10] = 48 h, 1 µM, compound concentration 1 uM, replicate 2
[11] = 48 h, 10 µM, compound concentration 10 uM, replicate 1
[12] = 48 h, 10 µM, compound concentration 10 uM, replicate 2

COc1c(Nc2ccc(S(C)(=O)=O)nc2C)ncnc1OC1CCN(C(=O)OC(C)C)CC1 [ADP-597]
Population Apoptotic (%) [1]: 57% | Population Fragmented Nuclei (%) [1]: 14% | Population Healthy Nuclei (%) [1]: 71% | Population Hoechst High Intensity Objects (%) [1]: 3% | Population Membrane Permeable-Phenotype (%) [1]: 0% | Population Mitochondria Different-Phenotype (%) [1]: 10% | Population Mitotic Cells (%) [1]: 42% | Population Normal (%) [1]: 96% | Population Pyknosed Nuclei (%) [1]: 14% | Population Tubulin-Different-Phenotype (%) [1]: 34% | Total Cell Count [1]: 133 | Population Apoptotic (%) [2]: 42% | Population Fragmented Nuclei (%) [2]: 27% | Population Healthy Nuclei (%) [2]: 40% | Population Hoechst High Intensity Objects (%) [2]: 4% | Population Membrane Permeable-Phenotype (%) [2]: 2% | Population Mitochondria Different-Phenotype (%) [2]: 7% | Population Mitotic Cells (%) [2]: 57% | Population Normal (%) [2]: 95% | Population Pyknosed Nuclei (%) [2]: 33% | Population Tubulin-Different-Phenotype (%) [2]: 27% | Total Cell Count [2]: 105 | Population Apoptotic (%) [3]: 44% | Population Fragmented Nuclei (%) [3]: 21% | Population Healthy Nuclei (%) [3]: 58% | Population Hoechst High Intensity Objects (%) [3]: 2% | Population Membrane Permeable-Phenotype (%) [3]: 0% | Population Mitochondria Different-Phenotype (%) [3]: 15% | Population Mitotic Cells (%) [3]: 56% | Population Normal (%) [3]: 97% | Population Pyknosed Nuclei (%) [3]: 20% | Population Tubulin-Different-Phenotype (%) [3]: 54% | Total Cell Count [3]: 127 | Population Apoptotic (%) [4]: 39% | Population Fragmented Nuclei (%) [4]: 43% | Population Healthy Nuclei (%) [4]: 27% | Population Membrane Permeable-Phenotype (%) [4]: 11% | Population Mitochondria Different-Phenotype (%) [4]: 14% | Population Mitotic Cells (%) [4]: 60% | Population Normal (%) [4]: 98% | Population Pyknosed Nuclei (%) [4]: 28% | Population Tubulin-Different-Phenotype (%) [4]: 77% | Total Cell Count [4]: 100 | Population Apoptotic (%) [5]: 47% | Population Fragmented Nuclei (%) [5]: 17% | Population Healthy Nuclei (%) [5]: 67% | Population Hoechst High Intensity Objects (%) [5]: 4% | Population Membrane Permeable-Phenotype (%) [5]: 0% | Population Mitochondria Different-Phenotype (%) [5]: 1% | Population Mitotic Cells (%) [5]: 52% | Population Normal (%) [5]: 95% | Population Pyknosed Nuclei (%) [5]: 15% | Population Tubulin-Different-Phenotype (%) [5]: 27% | Total Cell Count [5]: 146 | Population Apoptotic (%) [6]: 37% | Population Fragmented Nuclei (%) [6]: 25% | Population Healthy Nuclei (%) [6]: 50% | Population Hoechst High Intensity Objects (%) [6]: 10% | Population Membrane Permeable-Phenotype (%) [6]: 10% | Population Mitochondria Different-Phenotype (%) [6]: 2% | Population Mitotic Cells (%) [6]: 62% | Population Normal (%) [6]: 89% | Population Pyknosed Nuclei (%) [6]: 24% | Population Tubulin-Different-Phenotype (%) [6]: 48% | Total Cell Count [6]: 109 | Population Apoptotic (%) [7]: 52% | Population Fragmented Nuclei (%) [7]: 20% | Population Healthy Nuclei (%) [7]: 60% | Population Hoechst High Intensity Objects (%) [7]: 5% | Population Membrane Permeable-Phenotype (%) [7]: 0% | Population Mitochondria Different-Phenotype (%) [7]: 5% | Population Mitotic Cells (%) [7]: 47% | Population Normal (%) [7]: 94% | Population Pyknosed Nuclei (%) [7]: 18% | Population Tubulin-Different-Phenotype (%) [7]: 41% | Total Cell Count [7]: 131 | Population Apoptotic (%) [8]: 27% | Population Fragmented Nuclei (%) [8]: 49% | Population Healthy Nuclei (%) [8]: 31% | Population Hoechst High Intensity Objects (%) [8]: 6% | Population Membrane Permeable-Phenotype (%) [8]: 10% | Population Mitochondria Different-Phenotype (%) [8]: 3% | Population Mitotic Cells (%) [8]: 72% | Population Normal (%) [8]: 93% | Population Pyknosed Nuclei (%) [8]: 19% | Population Tubulin-Different-Phenotype (%) [8]: 75% | Total Cell Count [8]: 99 | Population Apoptotic (%) [9]: 64% | Population Fragmented Nuclei (%) [9]: 25% | Population Healthy Nuclei (%) [9]: 63% | Population Hoechst High Intensity Objects (%) [9]: 2% | Population Membrane Permeable-Phenotype (%) [9]: 0% | Population Mitochondria Different-Phenotype (%) [9]: 4% | Population Mitotic Cells (%) [9]: 35% | Population Normal (%) [9]: 97% | Population Pyknosed Nuclei (%) [9]: 11% | Population Tubulin-Different-Phenotype (%) [9]: 30% | Total Cell Count [9]: 152 | Population Apoptotic (%) [10]: 42% | Population Fragmented Nuclei (%) [10]: 28% | Population Healthy Nuclei (%) [10]: 51% | Population Hoechst High Intensity Objects (%) [10]: 9% | Population Membrane Permeable-Phenotype (%) [10]: 2% | Population Mitochondria Different-Phenotype (%) [10]: 0% | Population Mitotic Cells (%) [10]: 57% | Population Normal (%) [10]: 90% | Population Pyknosed Nuclei (%) [10]: 20% | Population Tubulin-Different-Phenotype (%) [10]: 59% | Total Cell Count [10]: 102 | Population Apoptotic (%) [11]: 73% | Population Fragmented Nuclei (%) [11]: 29% | Population Healthy Nuclei (%) [11]: 58% | Population Hoechst High Intensity Objects (%) [11]: 8% | Population Membrane Permeable-Phenotype (%) [11]: 0% | Population Mitochondria Different-Phenotype (%) [11]: 20% | Population Mitotic Cells (%) [11]: 26% | Population Normal (%) [11]: 91% | Population Pyknosed Nuclei (%) [11]: 12% | Population Tubulin-Different-Phenotype (%) [11]: 57% | Total Cell Count [11]: 131 | Population Apoptotic (%) [12]: 75% | Population Fragmented Nuclei (%) [12]: 56% | Population Healthy Nuclei (%) [12]: 36% | Population Hoechst High Intensity Objects (%) [12]: 2% | Population Membrane Permeable-Phenotype (%) [12]: 2% | Population Mitochondria Different-Phenotype (%) [12]: 18% | Population Mitotic Cells (%) [12]: 25% | Population Normal (%) [12]: 97% | Population Pyknosed Nuclei (%) [12]: 7% | Population Tubulin-Different-Phenotype (%) [12]: 84% | Total Cell Count [12]: 108

Reference: ChEMBL document CHEMBL5058577, “EUbOPEN Chemogenomics Library 2 (Multiplex)” (2022)
